In ChEMBL document CHEMBL1130412, “Antiulcer agents. 6. Analysis of the in vitro biochemical and in vivo gastric antisecretory activity of substituted imidazo[1,2-a]pyridines and related analogues using comparative molecular field analysis and hypothetical active site lattice methodologies” (J Med Chem, 1997):
The source made the active and inactive calls. No cut-off for these calls is given here.

Key:
[1] = target: Potassium-transporting ATPase (Sus scrofa, UniProt P19156); assay: (§1) Inhibition of purified H+/K+ ATPase at pH 7.4 as released inorganic phosphate from ATP using hog stomach gastric membrane vesicles; format: tissue-based
Method in brief: (§2)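 Gastric membrane vesicles from hog stomach were prepared by differential and zonal density gradient centrifugation. Activity was read as inorganic phosphate released from ATP at pH 7.4. Protein was measured by the Bradford method against a gammaglobulin standard.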

[2] = target: Potassium-transporting ATPase (Oryctolagus cuniculus); assay: Inhibition of H+/K+ ATPase as reduced acid formation in rabbit gastric glands
Canis familiaris [3] = assay: Intravenous effective dose for gastric antisecretory activity against histamine-stimulated gastric acid secretion in adult mongrel dogs; Inactive; format: functional, organism-based; settings: Canis lupus familiaris; Stomach
Method in brief: (§3)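 Adult mongrel dogs with surgically prepared Heidenhain pouches received histamine to stimulate acid secretion. Compounds were given intravenously at 0.1-5 mg/kg. Reduction in acid output was measured against the non-drug control value in the same animal. ED50 for 50% inhibition was derived by linear regression, with 95% confidence limits.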

Canis familiaris [4] = species on record: Canis familiaris; assay: Peroral effective dose for gastric antisecretory activity against histamine-stimulated gastric acid secretion in adult mongrel dogs; Inactive; format: functional, organism-based; settings: Canis lupus familiaris; Stomach
[5] = Dissociation constant (pKa); format: physicochemical
Canis familiaris [6] = assay: Intravenous effective dose for gastric antisecretory activity against histamine-stimulated gastric acid secretion in adult mongrel dogs; format: functional; settings: Canis lupus familiaris, Stomach; method in brief: as §3
Canis familiaris [7] = assay: Intravenous effective dose for gastric antisecretory activity against histamine-stimulated gastric acid secretion in adult mongrel dogs; Inactive-less than 20% inhibition at 5 mg/Kg (experimental); format: functional, organism-based; settings: Canis lupus familiaris; Stomach; method in brief: as §3
[8] = target: T1, Potassium-transporting ATPase (Sus scrofa, UniProt P18434+P19156); assay: as §1; format: tissue-based; method in brief: as §2
[9] = target: T1, Potassium-transporting ATPase; assay: Ability to inhibit purified H+/K+ ATPase at pH 7.4 measured as release of inorganic phosphate from ATP using gastric membrane vesicles prepared from hog stomach; Inactive; format: tissue-based
Method in brief: as §2, with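 “7.4. IC50 was taken as the concentration giving 50% inhibition of K+-stimulated activity, calculated by linear regression and reported ± standard error of the mean.” for “7.4.”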

[10] = test system: Potassium-transporting ATPase (Oryctolagus cuniculus); assay: Inhibition of H+/K+ ATPase was evaluated by its ability to inhibit acid formation in rabbit gastric glands; Inactive

Chain of Potassium-transporting ATPase (Sus scrofa, UniProt P19156) (P18434 whole entry): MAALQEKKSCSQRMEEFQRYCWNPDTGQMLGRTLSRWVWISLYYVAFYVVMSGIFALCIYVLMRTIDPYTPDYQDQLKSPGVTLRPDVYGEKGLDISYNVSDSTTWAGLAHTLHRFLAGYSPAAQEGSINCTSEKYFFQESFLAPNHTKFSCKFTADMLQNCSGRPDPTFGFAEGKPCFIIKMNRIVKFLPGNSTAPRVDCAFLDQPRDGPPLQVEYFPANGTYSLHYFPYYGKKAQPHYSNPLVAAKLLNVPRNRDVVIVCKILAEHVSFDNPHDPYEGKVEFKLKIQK
Chain of Potassium-transporting ATPase (Sus scrofa, UniProt P19156) (P19156 whole entry): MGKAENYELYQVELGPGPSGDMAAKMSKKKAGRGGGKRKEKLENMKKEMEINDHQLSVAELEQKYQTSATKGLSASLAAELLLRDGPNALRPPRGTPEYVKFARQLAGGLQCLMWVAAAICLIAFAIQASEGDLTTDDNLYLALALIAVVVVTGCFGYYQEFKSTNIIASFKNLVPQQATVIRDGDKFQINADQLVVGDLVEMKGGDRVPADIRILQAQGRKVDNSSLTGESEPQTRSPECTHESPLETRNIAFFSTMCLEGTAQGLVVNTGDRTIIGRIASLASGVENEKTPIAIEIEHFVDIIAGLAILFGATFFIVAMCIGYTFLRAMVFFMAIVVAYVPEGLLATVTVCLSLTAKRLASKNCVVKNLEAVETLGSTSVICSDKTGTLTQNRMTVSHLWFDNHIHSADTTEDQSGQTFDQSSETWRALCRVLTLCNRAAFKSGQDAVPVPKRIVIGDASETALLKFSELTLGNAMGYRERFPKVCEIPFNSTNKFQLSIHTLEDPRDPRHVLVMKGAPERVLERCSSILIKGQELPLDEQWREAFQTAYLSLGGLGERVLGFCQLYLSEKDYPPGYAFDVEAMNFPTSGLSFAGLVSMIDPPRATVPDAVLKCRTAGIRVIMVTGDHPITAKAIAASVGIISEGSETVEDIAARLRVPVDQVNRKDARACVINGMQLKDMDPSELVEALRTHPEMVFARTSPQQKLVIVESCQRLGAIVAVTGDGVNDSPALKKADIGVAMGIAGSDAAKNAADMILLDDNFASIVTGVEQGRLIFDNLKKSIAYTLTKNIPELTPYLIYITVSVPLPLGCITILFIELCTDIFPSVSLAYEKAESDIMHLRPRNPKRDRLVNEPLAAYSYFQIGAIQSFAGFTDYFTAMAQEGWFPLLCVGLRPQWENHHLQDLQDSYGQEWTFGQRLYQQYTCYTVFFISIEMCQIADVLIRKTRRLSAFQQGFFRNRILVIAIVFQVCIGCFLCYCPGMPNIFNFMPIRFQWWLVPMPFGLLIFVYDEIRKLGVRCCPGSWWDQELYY
T1 sequence (P18434 whole entry): as the sequence (P18434 whole entry) above
T1 sequence (P19156 whole entry): as the sequence (P19156 whole entry) above

Row | IC50 [1] | IC50 ([2]; read-out: IC50) | pKa [5] | SMILES | ED50 (Canis familiaris [4]) | ED50 (Canis familiaris [6]) | also measured
1 | 2000 nM | 130 nM | – | Cc1nc2c(CCc3ccccc3)cccn2c1CC#N | – | – | –
2 | 28400 nM | 17500 nM | – | Cc1nc2c(/C=C\c3ccccc3)cccn2c1C | inactive | – | ED50 (Canis familiaris [3]): inactive
3 | 13700 nM | 400 nM | – | Cc1ccn2c(CC#N)c(C)nc2c1OCc1ccccc1 | – | – | –
4 | 1680 nM | 990 nM | – | Cc1nc2c(/C=C/c3ccccc3)cccn2c1C | – | – | –
5 | – | – | 5.5 | Cc1c(CC#N)nc2c(OCc3ccccc3)cccn12 | – | 0.8 mg/kg | –
6 | – | – | 5.1 | Cc1nc2c(CCc3ccccc3)nccn2c1N | – | – | ED50 (Canis familiaris [7]): inactive
7 | 2100 nM | 1460 nM | – | Cc1nc2c(CCc3ccccc3)cccn2c1N | – | – | –
8 | – | 8080 nM | – | Cc1nc2c(OCc3ccccc3)nccn2c1N | – | – | IC50 [8]: 178 uM l-1
9 | – | – | 2 | Cc1c(C(F)(F)F)nc2c(OCc3ccccc3)cccn12 | – | – | ED50 (Canis familiaris [7]): inactive
10 | 92 nM | 64 nM | – | Cc1nc2c3c(ccn2c1CC#N)CCC(c1ccccc1)O3 (stereo unspecified) | – | 0.06 mg/kg | –
11 | 14000 nM | 3800 nM | – | Cc1nc2c(/C=C/Cc3ccccc3)cccn2c1CC#N | – | – | –
12 | – | – | 7.5 | Cc1nc2c(CCc3ccccc3)cccn2c1C | – | 0.2 mg/kg | –
13 | – | – | 2 | N#CCc1c(C(F)(F)F)nc2c(OCc3ccccc3)cccn12 | inactive | – | ED50 (Canis familiaris [3]): inactive; IC50 [9]: Not Active; IC50 [10]: Not Active
14 | – | – | 2 | OCc1c(C(F)(F)F)nc2c(OCc3ccccc3)cccn12 | inactive | – | ED50 (Canis familiaris [3]): inactive; IC50 [9]: Not Active; IC50 [10]: Not Active
15 | – | – | – | Cc1nc2c(C/C=C/c3ccccc3)cccn2c1CC#N | inactive | – | ED50 (Canis familiaris [3]): inactive; IC50 [8]: 206 uM l-1; IC50 [2]: 442 uM l-1
16 | 890 nM | 310 nM | – | Cc1nc2c(OCc3ccccc3)cccn2c1N | – | – | –
17 | – | – | 4.8 | Cc1nc2c(OCc3ccccc3)nccn2c1C | – | 2 mg/kg | –
18 | – | – | 7 | Cc1nc2c(OCc3ccccc3)cccn2c1C | – | 0.1 mg/kg | –
19 | 2200 nM | 530 nM | 6.1 | Cc1nc2c(OCc3ccccc3)cccn2c1CO | inactive | 0.3 mg/kg | –
20 | 8600 nM | 14100 nM | – | Cc1nc2c(/C=C/Cc3ccccc3)cccn2c1N | inactive | – | ED50 (Canis familiaris [3]): inactive
